# Test system: MS2 coat protein
# Test: apparent Kd, MS2 coat protein; higher = weaker binding; RNA-MaP array; FMN 200 µM where present
# In short: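 Binding was read on Illumina sequencing-chip clusters where stalled E. coli RNA polymerase had transcribed each design. A titration of SNAP-549-labelled MS2 coat protein began at 0.7 or 1.5 nM and doubled to 3 µM, once without ligand and once with constant ligand, in 100 mM Tris-HCl pH 7.5, 80 mM KCl, 4 mM MgCl2, BSA, DTT, yeast tRNA and Tween-20. The apparent Kd is the median of filtered per-cluster binding-curve fits, based on green signal normalised to red-channel RNA signal and control-cluster median Fmax.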
# [1] = designed as: OFF switch for flavin mononucleotide, no ligand
# [2] = ligand present: flavin mononucleotide, designed as: OFF switch for flavin mononucleotide
# [3] = designed as: ON switch for flavin mononucleotide, no ligand
# [4] = ligand present: flavin mononucleotide, designed as: ON switch for flavin mononucleotide
Sequence,apparent Kd [1] [nM],apparent Kd [2] [nM],apparent Kd [3] [nM],apparent Kd [4] [nM]
UUUUAACAUGAGGAUCACCCAUGUGAGGAUAUCGUUUUUUAUAUUAAUAUUAAUAAAACGAGAAGGCACAUUUU,137,150,–,–
GGAUAGGACAGAGGAUAUACGUGCUAGAGAUUCUAGCAAAAUUUCCUCACAUGAGGAUCACCCAUGUAGAAGGCUGUCCUAUCG,15.6,321,–,–
UGAUCGAGAGAUCUUAGAUUCUGGUAGGAUAUACAUUAUGUAUUAUAUACAUGAGGAUCACCCAUGUAGAAGGACUAGAGUCUA,6.7,11.8,–,–
CGCAAACUUGGGUUUAAUGGUGCAUAGGAUAUGCUUGUACAUGAGGAUCACCCAUGUACUAUUGUGCAGAAGGGUGCAUUUGCG,–,–,7.97,5.77
AGGCGAGUAGGAUAUGCGUUUUUACGGGAAAGCUGGAUGAUACAUGAGGAUCACCCAUGUAGAAGGGCUCUGAA,20.6,16,–,–
UAAACGUUCUAGAAGGUGCUUUUGUUAAACAAGCAAGGAUAUAGACAUGAGGAUCACCCAUGUCUUUGAGACAUCGACAUACUU,8.41,9.14,–,–
UUAUUAUGUGUAGGAUAUGCAUAUUAUUAUUAUGCAGAAGGACAUGAGGAUCACCCAUGUAUAUUAUUAAUAUAUAUUAUAUAU,13.9,15.7,–,–
AUAUUUGUUUAGAAGGACAUGAGGAUCACCCAUGUCGCUGGGCGCGGGAAACCGUGGGCGGCCAUGUAGGAUAUAGGGAGAUAU,36.6,24,–,–
UCACGGGACUGAGGAUAUACAUGAACUAUUUUUGUAGAAGGCAGAAUGUUAGAUUAUACACUAAACAUGAGGAUCACCCAUGUU,19.1,16.1,–,–
AAUUAAUUAAUACAUGAGGAUCACCCAUGUAAUUAUUAGAUCUAGGAUAUCAGCUCGAAUAGAGCUGAGAAGGAGAUCACAUGU,–,–,19.4,15
UACUCGUGUGAGAAGGGACGUAUCUCCAUGAGGGCAGGGCUAUUAGAGAAGUCAGGAUAUCACAUGAGGAUCACCCAUGUGACG,8.26,10.8,–,–
GGCUUCUUCACAGGAUAUGGUUUUUUAAGUAUACAUGAGGAUCACCCAUGUCCAGAAGGGUGAGGGUCCGGCGUACAGUGUCGG,–,–,645,30.4
UGAGCGACCACAGGAUAUGCUUGAGAAGACCGAGCAGAAGGGUGGAAGAGCGUGCAGUGACAUGAGGAUCACCCAUGUGGUUGG,–,–,173,170
CCGCUCUUGGUCAGGAUAUCUAUGCGGGCCAGCACAGAGAAGGGACAUGAGGAUCACCCAUGUUUCGGGAUGUA,22.3,38.9,–,–
UGAUACUAAGAGAAGGUACAAACUACAUAUUACAUACAUGAGGAUCACCCAUGUUGGUGAAUAAGUAAGGAUAUUUUACUAUAU,15.4,12.4,–,–
UGAGCAUGAGGAUAUACAUGACGUGCCGUAGCACGAGGUCUACAUGAGGAUCACCCAUGUAGAAGGCAUGUUCU,23,87.4,–,–
GGAUAGGACAGAGGAUAUACGUGCUAGAGAUACUAGCAAAAUUUCCUUACAUGAGGAUCACCCAUGUAGAAGGCUGUCCUAUCG,5.79,12.7,–,–
UCGAUGCUAGGAUAUACUAAUACAACUACUGAAGUGUCUUCACAUGAGGAUCACCCAUGUAGAAGGAGCAUAUA,59.5,46.8,–,–
UGCGACCUAGGAUAUACAUGAGGAUCACCCAUGUGAUUCGGUGGCGCGAUCCUUGAAAGUAGAAGGAGGAGCAA,40.1,35.3,–,–
AGUCAUACAGGAUAUACAUGAGGAUCACCCAUGUAUAUCCAAAAAAAAUGAUCCUCAUGUAGAAGGGUAUGACA,15.9,10.5,–,–
AAUAAACUCACAGGAUAUAGCAGAGAUCGCGUGAACUUACAGGCGACGAUGCUAGAAGGGUGACCACAUGAGGAUCACCCAUGU,–,–,673,120
GUCAGCUCGUCAGGAUAUACGUCACUGCUUCGGCAGUGUGGUAAGAUCACAUGAGGAUCACCCAUGUAGAAGGGACGAGCUGAU,12.3,291,–,–
GGUACUCAAAGAGUACCAAUACGAACAUGAGGAUCACCCAUGUAGGAUAUGCUAUCGAAACGAUAGCAGAAGGACAUGUGCCUU,26.4,218,–,–
AUUAUUGACGAAGGAUAUGGAUACAUGAGGAUCACCCAUGUAUAAUUUGUGUUCUUAUAUUUGAUCCAGAAGGUCGUUGUUUAU,35.8,54.6,–,–

Sequence,apparent Kd [1] [nM],apparent Kd [2] [nM],apparent Kd [3] [nM],apparent Kd [4] [nM]
AUAAUGUGAGGAUAUACAUGAGGAUCACCCAUGUAAUUAAAUCGGAGAGCCACAUUUCGUAGAAGGUACAUUUA,20.7,22.6,–,–
CUCCUACAUGAGGAUCACCCAUGUCAGGAUAUCUCAGUGGCGCCUAAAUGUGCCACCCAGAGAAGGGACGUGCA,11.6,15.3,–,–
AAUUAUUUUUGAGGAUAUGGUGGUGAAACACCACCAGAAGGCGAAAUAAACAUGAGGAUCACCCAUGUGAGCCUGAUGCUUAUG,21.1,55.8,–,–
UCCACUACUGAGAAGGGAUACAUAUGGUUCUAGUCAGGAUAUCGAUACAGUGCAGCAUGAGGACAUGAGGAUCACCCAUGUAUU,–,–,54.6,36.2
AACAGUACAGGAUAUACAUGAGGAUCACCCAUGUGACAAUUAAGUGGCGUACCACAAAGUAGAAGGGUACUGGA,28.2,150,–,–
UUACAUACAAAGGUACAUGAGGAUCACCCAUGUUUGUUGGGAAGAAGGGUAACAGUACUACACAUAUAGGAUAUUUCACAAAUA,–,–,52.4,40
UUAUGUGGCGUAGGAUAUCAUUAGAUUUGUAAUUUAAUUGUAAUUUCCAUAUGAGAAGGACGUACACAUGAGGAUCACCCAUGU,90.1,32.4,–,–
GGGUACGUCGGAGGAUAUCAUGUAAAUACAUGAGGAUCACCCAUGUCGAUGGAGACAUCGGAGAUUGAGAAGGCCGAUGUACCG,–,–,192,8.89
AAUUAUUUGUAGAAGGAAGGAGAUUUUGUAUUCUUAGGAUAUACUAUUACAUGAGGAUCACCCAUGUUUGAAGGGUUGCUAUGU,74.2,82.2,–,–
AUCAGCUCGUCAGGAUAUACGUCACUGCGUCAGCAGUGUGUUAAGAUCACAUGAGGAUCACCCAUGUAGAAGGGACGAGCUGAU,6.7,27.9,–,–
GUAUCGUAUGUGAGGAUAUAUUAAACCUUGGAUUUGUAGAAGGCACAUGAGGAUCACCCAUGUCCUAGUGGUCC,29.4,33.3,–,–
UCUACUUUACAUGAUUCAUCAACACAGGAUAUACCCGCAACAUGAGGAUCACCCAUGUAGGCCCGGUAGAAGGGUGCUUGGGAA,–,–,10.8,6.43
AAACCGUGUGGAGGAUAUGCAGUUGAGGUGAGGUAGCAACUCUAUACGACAGCAGAAGGCCACAUGAGGAUCACCCAUGUAGGU,489,158,–,–
GUUUUCGCAUGAGGAUAUGCUCGCAUUUCUAGAGCAGAAGGUAUGUCUAUAGACAUGAGGAUCACCCAUGUAUUUAACUUUGAA,–,–,186,34.4
AAUUAUUUUUGAGGAUAUUGUGGUGAAACACCACAAGAAGGCAAGAUACACAUGAGGAUCACCCAUGUGAGCCUGAUGCUUAUG,17.1,21.3,–,–
GGACGUCUCAUUAACAUGAGGAUCACCCAUGUCGAUAGACAUGAGGAUAUGGAUCCUAAUUGGAUCCAGAAGGCAUGGACGUCC,–,–,1040,67.6
UCGCUGCGAGGAUAUACAUGAGGAUCACCCAUGUACGGGUCCGGGUCUUCGUCCAUUAGUAGAAGGCGCAGUGA,52.8,325,–,–
GCCCUCUCUGAGGAUAUUAUCUGGUUCGAUUGAUAAGAAGGCAGUACAUGAGGAUCACCCAUGUGGUUCGUUUG,109,303,–,–
GCUGCAUGCAGAGGAUAUAUAACAUGAGGAUCACCCAUGUAAAAUAUAUGGAUAAACCAGAUAGUAUAGAAGGCUGCAUGCAGC,22.9,19.1,–,–
AUAAGCUCGUCAGGAUAUACGUCACUGCUUCGGCAGUGAGGUAUGAUCACAUGAGGAUCACCCAUGUAGAAGGGACGAGCUUAU,5.63,8.57,–,–
CUGUAGUGAGGAUAUUAUUUGCAAGCCCUAGACGGCGCGAAUGAGAAGGUACAUGAGGAUCACCCAUGUGGUUG,126,297,–,–
UUUUAACAUGAGGAUCACCCAUGUGAGGAUAUCGAAAUUUAUAUUUAUAUUAAUAUUACGAGAAGGCACAUUUU,85.5,118,–,–
ACAAGAUCAGGAUAUACAUGAGGAUCACCCAUGUAUAUAAAAAAAGGGCUUUCUACAUGUAGAAGGGAUCUUGU,29.9,37,–,–
UUCCUGUCAGGAUAUGACUAGAUGCACGAAAGUGUGUUUAGUUAGAAGGGACAUGAGGAUCACCCAUGUAGUCC,23.5,39,–,–

# — the EternaBench riboswitch data
